This note sets out measurements from ChEMBL document CHEMBL3244038, “Synthesis and analgesic activity of human beta-endorphin” (1977).

In test [1] the test system is Mus musculus. As to the kind of experiment: Analgesic activity in opiate antagonist naloxone hydrochloride-treated ICR mouse assessed as inhibition of heat stimulus-induced tail flick response at 20.1 mg/kg, iv measured for 20 to 30 mins. It is filed as functional, organism-based. Also on record: dose 20.1 mg/kg. Put shortly:
(§1)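 Male ICR mice, 25-30 g. Peptide given iv via the tail vein at 9.4, 18.8 or 28.2 mg/kg. Tail-flick latency to heat with a 10 s cutoff. Percent analgesia calculated against the pre-drug control latency. For line 10, naloxone hydrochloride 1 mg/kg sc was given 5 min before 20.1 mg/kg peptide. Mean ± SEM.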

The subject of test [2] is Mus musculus. As to the kind of experiment: Potency index, ratio of morphine AD50 to compound AD50 for analgesic activity in icv dosed ICR mouse assessed as inhibition of heat stimulus-induced tail flick response. In kind it is functional.
Test [3] has as its system Mus musculus. Nature of the test: Potency index, ratio of morphine AD50 to compound AD50 for analgesic activity in icv dosed ICR mouse assessed as inhibition of acetic acid-induced writhing response. In kind it is functional.
Test [4] is filed under the species Mus musculus. As to the kind of experiment: Potency index, ratio of morphine AD50 to compound AD50 for analgesic activity in ICR mouse assessed as inhibition of thermal stimulus-induced response by hot-plate test. It is filed as functional.
For test [5], the system named is Mus musculus. As to the kind of experiment: Analgesic activity in opiate antagonist naloxone-treated ICR mouse assessed as inhibition of acetic acid-induced writhing response at 0.38 ug, icv administered 5 mins prior to acetic acid challenge measured for 15 mins. In kind it is functional, organism-based. Put shortly: (§2)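 Male ICR mice, 25-30 g. Peptide given icv (5 µl) 5 min before i.p. 0.6% acetic acid (0.1 ml/10 g body weight). Writhes counted over 15 min.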

The subject of test [6] is Mus musculus. As to the kind of experiment: Analgesic activity in iv dosed ICR mouse assessed as inhibition of heat stimulus-induced tail flick response measured for 20 to 30 mins. In kind it is functional, organism-based. Summed up:
as §1

In test [7] the test system is Mus musculus. Nature of the test: Analgesic activity in ICR mouse assessed as inhibition of heat stimulus-induced tail flick response at 0.38 ug, icv administered opiate antagonist naloxone at 10 mins post compound treatment measured for 30 to 60 mins. In kind it is functional, organism-based. Put shortly:
(§3)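 Male ICR mice, 25-30 g. Peptide given icv (5 µl) over a dose range of 0.09-0.38 µg/mouse. Tail-flick latency was measured against noxious heat with a 10 s cutoff. Control latency was the mean of two pre-drug readings. Percent analgesia = (T1−T0)/(T2−T0)×100. For line 2, naloxone 1 mg/kg sc was given 10 min after the peptide. Mean ± SEM.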

In test [8] the test system is Mus musculus. Nature of the test: Analgesic activity in icv dosed ICR mouse assessed as inhibition of heat stimulus-induced tail flick response measured for 30 to 60 mins. In kind it is functional, organism-based. Summed up: as §3
Test [9] deals with Mus musculus. As to the kind of experiment: Analgesic activity in ICR mouse assessed as inhibition of acetic acid-induced writhing response at 0.38 ug, icv administered 5 mins prior to acetic acid challenge measured for 15 mins. It is filed as functional, organism-based. Summed up:
as §2

In test [10] the test system is Mus musculus. As to the kind of experiment: Potency index, ratio of morphine AD50 to compound AD50 for analgesic activity in iv dosed ICR mouse assessed as inhibition of heat stimulus-induced tail flick response. It is filed as functional.
In test [11] the test system is Mus musculus. Nature of the test: Analgesic activity in icv dosed ICR mouse assessed as inhibition of thermal stimulus-induced response by hot-plate test in presence of opiate antagonist naloxone. It is filed as functional, organism-based.
The test system of test [12] is Mus musculus. As to the kind of experiment: Analgesic activity in icv dosed ICR mouse assessed as inhibition of thermal stimulus-induced response by hot-plate test. It is filed as functional, organism-based. Summed up:
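Male ICR mice, 25-30 g. Peptide given icv (5 µl). Hot-plate latency with a 60 s cutoff. Control latency was the mean of two pre-drug readings, with test latencies at various times after injection. Percent analgesia = (T1−T0)/(T2−T0)×100.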

Test [13] deals with Mus musculus. Nature of the test: Analgesic activity in icv dosed ICR mouse assessed as 50% inhibition of heat stimulus-induced tail flick response measured for 60 to 90 mins. In kind it is functional. Summed up: (§4)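 Male ICR mice, 25-30 g. Tail-flick latency to heat with a 10 s cutoff. A twofold increase in latency over the pre-drug control was the quantal criterion. AD50 with 95% confidence limits by Litchfield-Wilcoxon.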

The subject of test [14] is Mus musculus. Nature of the test: Analgesic activity in icv dosed ICR mouse assessed as 50% inhibition of acetic acid-induced writhing response administered 5 mins prior to acetic acid challenge measured for 60 to 90 mins. In kind it is functional.
Test [15] deals with Mus musculus. As to the kind of experiment: Analgesic activity iv dosed ICR mouse assessed as 50% inhibition of heat stimulus-induced tail flick response measured for 60 to 90 mins. In kind it is functional. Put shortly:
as §4

For test [16], the system named is Mus musculus. Nature of the test: Analgesic activity in icv dosed ICR mouse assessed as 50% inhibition of thermal stimulus-induced response measured for 60 to 90 mins by hot-plate test. In kind it is functional. Summed up: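 Male ICR mice, 25-30 g. Peptide given icv (5 µl). Hot-plate latency with a 60 s cutoff. A twofold increase over the control latency (mean of two pre-drug readings) was the quantal criterion. AD50 with 95% confidence limits by Litchfield-Wilcoxon.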

Calls of active or inactive are those of the source.

Take `CC[C@H](C)[C@H](NC(=O)[C@H](C)NC(=O)[C@H](CC(N)=O)NC(=O)[C@H](CCCCN)NC(=O)[C@H](Cc1ccccc1)NC(=O)[C@H](CC(C)C)NC(=O)[C@@H](NC(=O)[C@@H](NC(=O)[C@H](CC(C)C)NC(=O)[C@@H]1CCCN1C(=O)[C@@H](NC(=O)[C@H](CCC(N)=O)NC(=O)[C@H](CO)NC(=O)[C@H](CCCCN)NC(=O)[C@H](CCC(=O)O)NC(=O)[C@H](CO)NC(=O)[C@@H](NC(=O)[C@H](CCSC)NC(=O)[C@H](Cc1ccccc1)NC(=O)CNC(=O)CNC(=O)[C@@H](N)Cc1ccc(O)cc1)[C@@H](C)O)[C@@H](C)O)C(C)C)[C@@H](C)O)C(=O)N[C@H](C(=O)N[C@@H](CCCCN)C(=O)N[C@@H](CC(N)=O)C(=O)N[C@@H](C)C(=O)N[C@@H](Cc1ccc(O)cc1)C(=O)N[C@@H](CCCCN)C(=O)N[C@@H](CCCCN)C(=O)NCC(=O)N[C@@H](CCC(=O)O)C(=O)O)[C@@H](C)CC`: the inhibition result in the test on Mus musculus [1], with Mus musculus [5], in the test with Mus musculus [7] and with Mus musculus [11] was “inactive” throughout. Further, the Ratio in the test on Mus musculus [2] amounted to 48.4; in the test with Mus musculus [3], 17.3; in the test filed under Mus musculus [4] it was 32.8; with Mus musculus [10], 3.4. Besides, the inhibition entry in the test with Mus musculus [6] and in the test with Mus musculus [8] was “Dose-dependent effect” throughout. The inhibition result with Mus musculus [9] and in the test with Mus musculus [12] was “Active” throughout.

Regarding H-YGGFMTSEKSQTPLVTLFKNAIIKNAHKKGQ-OH, the Ratio with Mus musculus [2] is listed as 33; with Mus musculus [3], 19.5; in the test filed under Mus musculus [4], 17.5; in the test on Mus musculus [10] it was 3.5.

Take `CN1CC[C@]23c4c5ccc(O)c4O[C@H]2[C@@H](O)C=C[C@H]3[C@H]1C5` [MORPHINE]: the AD50 in the test on Mus musculus [13] was 0.026 nmol; in the test on Mus musculus [14], 0.026 nmol; in the test with Mus musculus [15] it was 3.32 µmol/kg; with Mus musculus [16], 0.031 nmol.
